The values that follow come from article PMC8775362 (Molecular pharmaceutics, 2021).

Like-named read-outs stand apart in the source and are kept apart here. Non-standard residues stand in square brackets, D forms with d. Residues, ends and D or L forms follow the SMILES beside them. *: point of attachment. 5FAM = O=C1OC2(c3ccc(O)cc3Oc3cc(O)ccc32)c2ccc(C(=O)*)cc21; Trp(6-Cl) = N[C@@H](Cc1c[nH]c2cc(Cl)ccc12)C(=O)O; pY = N[C@@H](Cc1ccc(OP(=O)(O)O)cc1)C(=O)O; Ac3c = NC1(C(=O)O)CC1; Aib = CC(C)(N)C(=O)O; βAla = NCCC(=O)O

For one series, the target named is MDM2. The following applies: cited from earlier work.
The conditions of series [1]: cited from earlier work.
A further series concerns P-glycoprotein. The note with it: neuroblastoma cells; cited from earlier work.
Series [2] concerns HepG2 human hepatocellular carcinoma cells. Put plainly: Cell uptake and specificity of [^18F]6 in HepG2 cells. Type of series: cell-based. A digest of the protocol: (§1)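 Cells (HepG2 in MEM, SJSA-1 in RPMI 1640, both with 10% FBS) were seeded at 2×10^5/well and held overnight at 37°C. Medium was swapped for serum-free medium holding 18.5 kBq tracer; incubation was at 37°C for 0.5, 1 or 2 h. Blocking used unlabeled parent inhibitor, either 5–50 µM for 1 h or 25 µM for the time course.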

The test system of series [3] is SJSA-1 human osteosarcoma cells. Put plainly: Cell uptake and specificity of [^18F]6 in SJSA-1 cells. Type of series: cell-based. A digest of the protocol: as §1

As usually defined, the Kd is a measure of binding affinity in units of concentration. The IC50 is the concentration that inhibits the measured activity by half. Usually inhibition stands for the change of the read-out against control, counted positive when it falls.

Turning to `CSCC[C@H](NC(=O)[C@H](Cc1ccccc1)NC(=O)CCNC(=O)CCNC(=O)c1ccc2c(c1)C(=O)OC21c2ccc(O)cc2Oc2cc(O)ccc21)C(=O)NC(C)(C)C(=O)N[C@@H](Cc1ccc(OP(=O)(O)O)cc1)C(=O)N[C@@H](Cc1c[nH]c2cc(Cl)ccc12)C(=O)N[C@@H](CCC(=O)O)C(=O)NC1(C(=O)N[C@@H](CC(C)C)C(=O)N[C@@H](CC(N)=O)C(N)=O)CC1` [5-FAM-PMDM6] ({5FAM-βAla-βAla}-FM[Aib][pY][Trp(6-Cl)]E[Ac3c]LN-NH2; N-terminus and C-terminus assumed), at MDM2 (read-out: binding affinity (Kd) towards MDM2, literature, same assay), the Kd was 1 ± 0.1 nM.
Turning to `CC(C)[C@@H](CS(=O)(=O)C(C)C)N1C(=O)[C@@](C)(CC(=O)O)C[C@H](c2cccc(Cl)c2)[C@H]1c1ccc(Cl)cc1` [AMG232], the IC50 in the series with MDM2 (read-out: IC50 inhibiting the MDM2-p53 interaction) is […].
Take `COc1cc(C(=O)O)ccc1NC(=O)[C@@H]1N[C@@H](CC(C)(C)C)[C@](C#N)(c2ccc(Cl)cc2F)[C@H]1c1cccc(Cl)c1F` [RG7388, Idasanutlin]: the “stability in humans in vivo” value in series [1] was “fully stable”. Further, the “substrate of P-glycoprotein” value in the series on P-glycoprotein is on record as “not a good substrate”. Moreover, the “effect of blocking on [^18F]6 uptake” value is recorded as “significantly decreased” in series [2] (HepG2, 25 μM RG7388, all time points 30-120 min) and “significantly decreased” in series [3] (SJSA-1, 25 μM RG7388, all time points 30-120 min). Besides, the inhibition at 50 µM in series [2] (Homo sapiens, HepG2, 1 h, read-out: inhibition of [^18F]6 uptake) was over 80%; in series [3] (Homo sapiens, SJSA-1, 1 h, read-out: inhibition of [^18F]6 uptake), over 80%. Further, the IC50 with MDM2 (read-out: IC50 disrupting the MDM2-p53 interaction) was […].
As to `COc1ccc2[nH]c3c(-c4cccc5ccccc45)nccc3c2c1` [SP-141], the Kd on MDM2 (read-out: binding affinity Kd) was 43 nM.
